Experimental data as given in ChEMBL document CHEMBL1123615, “1,3-Dialkyl-4-(iminoarylmethyl)-1H-pyrazol-5-ols. A series of novel potential antipsychotic agents” (J Med Chem, 1987).

How the values were obtained:
Mus musculus [1] = test: Inhibition of locomotor activity (LMA) and motor coordination in mice by intraperitoneal administration.; format: functional; settings: ip
Procedure, shortened: (§1)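 Mice scored for inhibition of spontaneous locomotor activity and for ataxia (impaired motor coordination). Nine mice per dose; ED50 derived from at least three doses.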

Mus musculus [2] = test: Inhibition of ataxia in mice by intraperitoneal administration.; format: functional; settings: ip; procedure, shortened: as §1
[3] = Inhibition of sidman avoidance in squirrel monkeys, activity expressed as ED50 mg/kg per orally.; format: functional; settings: po
Procedure, shortened: (§2)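 Sidman avoidance in rats or squirrel monkeys with oral dosing; ED50 given in mg/kg.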

Rattus norvegicus [4] = test: Effect on serum prolactin level, activity expressed as percent control at 23.7 and 27.0 mg/kg per orally.; format: functional
Procedure, shortened: (§3)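 Rats dosed orally and killed 1 h after administration; serum prolactin measured. Values are means from groups of five animals, expressed as % of vehicle control.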

[5] = Extrapyramidal syndrome(EPS) signs in cebus monkeys, activity expressed as MED mg/kg per orally.; format: functional; settings: po; read-out: MED
Procedure, shortened: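 Cebus monkeys previously sensitized to haloperidol, observed for dystonic signs after oral dosing. Minimal effective dose determined in at least three animals.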

D(2) dopamine receptor = D(2) dopamine receptor (Rattus norvegicus, UniProt P61169); test: In vitro binding affinity against Dopamine receptor D2 by displacement of [3H]haloperidol from rat striatal membranes.; format: cell membranes, Membrane
Sequence of D(2) dopamine receptor (P61169 whole entry): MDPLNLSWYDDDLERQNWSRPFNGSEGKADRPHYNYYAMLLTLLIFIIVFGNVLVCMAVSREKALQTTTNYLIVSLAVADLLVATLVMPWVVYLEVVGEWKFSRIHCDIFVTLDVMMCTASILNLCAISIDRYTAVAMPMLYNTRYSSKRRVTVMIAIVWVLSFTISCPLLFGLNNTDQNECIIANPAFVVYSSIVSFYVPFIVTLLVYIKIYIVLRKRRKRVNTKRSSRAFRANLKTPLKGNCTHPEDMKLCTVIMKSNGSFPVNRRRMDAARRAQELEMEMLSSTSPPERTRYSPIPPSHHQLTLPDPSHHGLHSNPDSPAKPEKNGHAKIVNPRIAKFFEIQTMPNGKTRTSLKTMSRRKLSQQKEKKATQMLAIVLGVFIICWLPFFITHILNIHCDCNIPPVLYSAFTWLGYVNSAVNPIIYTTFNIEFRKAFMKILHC

Rattus norvegicus [6] = test: Inhibition of sidman avoidance in rats, activity expressed as ED50 mg/kg per orally.; format: functional; settings: po; procedure, shortened: as §2
[7] = target: alpha-2 adrenergic receptor (Rattus norvegicus); test: Affinity for displacement of [3H]clonidine labeled alpha-2 adrenergic receptor
Rattus norvegicus [8] = test: Inhibition of self-stimulation in rats, activity expressed as ED50 mg/kg per orally.; format: functional; settings: po
Procedure, shortened: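 Oral dosing in rats; suppression of high baseline self-stimulation measured; ED50 given in mg/kg.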

[9] = target: alpha-1 adrenergic receptor (Rattus norvegicus); test: Affinity for displacement of [3H]WB-4101 labeled alpha-1 adrenergic receptor
D(1A) dopamine receptor = D(1A) dopamine receptor (Rattus norvegicus, UniProt P18901); test: Affinity for displacement of [3H]SCH-23390 labeled Dopamine receptor D1
Sequence of D(1A) dopamine receptor (P18901 whole entry): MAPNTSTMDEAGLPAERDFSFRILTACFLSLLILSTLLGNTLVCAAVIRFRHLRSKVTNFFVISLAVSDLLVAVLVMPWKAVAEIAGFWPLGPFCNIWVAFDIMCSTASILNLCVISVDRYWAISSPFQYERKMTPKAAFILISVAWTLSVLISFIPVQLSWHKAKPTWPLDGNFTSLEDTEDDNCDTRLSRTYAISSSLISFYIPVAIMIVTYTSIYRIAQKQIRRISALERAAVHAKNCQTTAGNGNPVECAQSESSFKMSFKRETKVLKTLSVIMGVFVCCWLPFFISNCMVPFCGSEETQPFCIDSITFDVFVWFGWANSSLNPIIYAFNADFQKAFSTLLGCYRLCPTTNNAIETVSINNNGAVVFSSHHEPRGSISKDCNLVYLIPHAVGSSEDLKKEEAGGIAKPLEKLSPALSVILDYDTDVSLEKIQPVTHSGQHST
Procedure, shortened: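 [3H]SCH23390 binding (D1 label), run by a method from earlier work. IC50 obtained by non-linear regression over four or five concentrations. Reference standard SCH23390 included.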

Rattus norvegicus [10] = test: Effect on serum prolactin level, activity expressed as percent control at 27.0 mg/kg per orally.; format: functional; procedure, shortened: as §3
Rattus norvegicus [11] = test: Effect on serum prolactin level, activity expressed as percent control at 23.7 mg/kg per orally.; format: functional; settings: in the assay text read “27.0 mg/kg” for “23.7 mg/kg”; procedure, shortened: as §3

What does the source list for `Cc1[nH]n(C)c(=O)c1C(=N)c1ccc2ccccc2c1`?
ED50 (Mus musculus [1]): 65.6 mg/kg; ED50 (Mus musculus [2]): > 100 mg/kg

With `Cc1[nH]n(C)c(=O)c1C(=N)c1cccc(Cl)c1` as the molecule, how does the ED50 [3] read?
Its ED50 is 16.3 mg/kg.

What about the Control (Rattus norvegicus [4]) of the same molecule?
The Control was -25%.

What about the minimal effective dose [5] of the same molecule?
The minimal effective dose was > 100 mg/kg.

What about the IC50 (D(2) dopamine receptor) of the same molecule?
The IC50 was > 10 µM.

What about the ED50 (Mus musculus [1]) of the same molecule?
Its ED50 is 15.2 mg/kg.

And the ED50 (Rattus norvegicus [6])?
Its ED50 is 17 mg/kg.

What about the IC50 [7] of the same molecule?
Its IC50 is > 10 µM.

What about the ED50 (Rattus norvegicus [8]) of the same molecule?
The ED50 was 23.7 mg/kg.

What about the IC50 [9] of the same molecule?
The IC50 was > 10 µM.

What about the ED50 (Mus musculus [2]) of the same molecule?
The ED50 was > 100 mg/kg.

What about the IC50 (D(1A) dopamine receptor) of the same molecule?
Its IC50 is > 10 µM.

For `Cc1[nH]n(C)c(=O)c1C(=N)c1cccc(Br)c1`, which IC50 (D(2) dopamine receptor) is on record?
The IC50 was > 10 µM.

What about the ED50 (Mus musculus [1]) of the same molecule?
The ED50 was 20.5 mg/kg.

What about the ED50 (Mus musculus [2]) of the same molecule?
The ED50 was > 30 mg/kg.

With `Cc1ccc(C(=N)c2c(C)[nH]n(C)c2=O)cc1` as the molecule, how does the ED50 (Mus musculus [1]) read?
The ED50 was > 100 mg/kg.

And the ED50 (Mus musculus [2])?
The ED50 was > 100 mg/kg.

With `COc1ccc(C(=N)c2c(C)[nH]n(C)c2=O)cc1` as the molecule, how does the ED50 (Mus musculus [1]) read?
Its ED50 is > 100 mg/kg.

What about the ED50 (Mus musculus [2]) of the same molecule?
The ED50 was > 100 mg/kg.

Which results are given for `Cc1[nH]n(C)c(=O)c1C(=N)c1ccc(C(F)(F)F)cc1`?
IC50 (D(2) dopamine receptor): > 10 µM; ED50 (Mus musculus [1]): 31.4 mg/kg; ED50 (Mus musculus [2]): > 30 mg/kg

With `Cc1[nH]n(C)c(=O)c1C(=N)c1cccc([N+](=O)[O-])c1` as the molecule, how does the ED50 (Mus musculus [1]) read?
The ED50 was 38.8 mg/kg.

And the ED50 (Mus musculus [2])?
The ED50 was > 100 mg/kg.

For `Cc1[nH]n(C)c(=O)c1C(=N)c1cccc(C(F)(F)F)c1`, which ED50 (Mus musculus [1]) is on record?
Its ED50 is > 30 mg/kg.

What about the ED50 (Mus musculus [2]) of the same molecule?
The ED50 was > 30 mg/kg.

What does the source list for `Cc1[nH]n(C)c(=O)c1C(=N)c1ccccc1`?
IC50 (D(2) dopamine receptor): > 10 µM; ED50 (Mus musculus [1]): 13.9 mg/kg; ED50 (Mus musculus [2]): 30.2 mg/kg

For `Cn1[nH]cc(C(=N)c2ccccc2)c1=O`, which ED50 (Mus musculus [1]) is on record?
Its ED50 is 49.1 mg/kg.

And the ED50 (Mus musculus [2])?
Its ED50 is > 100 mg/kg.

Which results are given for `CCc1[nH]n(C)c(=O)c1C(=N)c1cccc(Cl)c1`?
ED50 (Mus musculus [1]): 60.6 mg/kg; ED50 (Mus musculus [2]): 47.6 mg/kg

Which results are given for `Cc1[nH]n(C)c(=O)c1C(=N)c1ccccc1Cl`?
ED50 (Mus musculus [1]): 31.1 mg/kg; ED50 (Mus musculus [2]): 50.8 mg/kg

Which IC50 (D(2) dopamine receptor) does the source give for `CCn1[nH]c(C)c(C(=N)c2cccc(Cl)c2)c1=O` here?
Its IC50 is > 10 µM.

And the ED50 (Mus musculus [1])?
The ED50 was 16 mg/kg.

What about the ED50 (Mus musculus [2]) of the same molecule?
The ED50 was 45.3 mg/kg.

With `Cc1[nH]n(C)c(=O)c1C(=N)c1ccc(F)cc1` as the molecule, how does the IC50 (D(2) dopamine receptor) read?
Its IC50 is > 10 µM.

What about the ED50 (Mus musculus [1]) of the same molecule?
Its ED50 is 15 mg/kg.

And the ED50 (Mus musculus [2])?
Its ED50 is > 30 mg/kg.

For `Cc1[nH]n(C)c(=O)c1C(=N)c1ccc(Cl)c(Cl)c1`, which ED50 (Mus musculus [1]) is on record?
Its ED50 is 26.4 mg/kg.

And the ED50 (Mus musculus [2])?
The ED50 was > 30 mg/kg.

Which ED50 (Mus musculus [1]) does the source give for `CCCCn1[nH]c(C)c(C(=N)c2ccccc2)c1=O` here?
The ED50 was 48.7 mg/kg.

And the ED50 (Mus musculus [2])?
Its ED50 is > 100 mg/kg.

With `Cc1[nH]n(C)c(=O)c1/C(=N/C(=O)C(F)(F)F)c1cccc(Cl)c1` as the molecule, how does the IC50 (D(2) dopamine receptor) read?
Its IC50 is > 10 µM.

What about the ED50 (Mus musculus [1]) of the same molecule?
Its ED50 is 17.9 mg/kg.

What about the ED50 (Mus musculus [2]) of the same molecule?
The ED50 was > 100 mg/kg.

Which ED50 (Mus musculus [2]) does the source give for `CN1CCN(C2=Nc3cc(Cl)ccc3Nc3ccccc32)CC1` [CLOZAPINE] here?
The ED50 was 10 mg/kg.

Which results are given for `CSc1ccc2c(c1)N(CCC1CCCCN1C)c1ccccc1S2` (stereo not drawn) [THIORIDAZINE]?
ED50 [3]: 4 mg/kg; minimal effective dose [5]: 2.5 mg/kg; ED50 (Mus musculus [1]): 2.9 mg/kg; ED50 (Rattus norvegicus [6]): 14.4 mg/kg; ED50 (Rattus norvegicus [8]): 28.3 mg/kg; Control (Rattus norvegicus [10]): 918%; ED50 (Mus musculus [2]): > 100 mg/kg; Control (Rattus norvegicus [11]): 918%
